Tests used:
[1] = Partion coefficient in octanol/H2O system at pH=7; format: physicochemical
Outline: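 Partition between octanol and Britton-Robinson buffer, measured across pH 0–13; value read at pH 7.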

[2] = Solubility of compound in water was determined; format: physicochemical; conditions: buffer
Canis familiaris [3] = experiment: Saluretic activity in the dog measured as concentration of Na+ in urinary excretion (2 animals/dose) at (dose 0.1 mg/Kg, perorally); format: functional, Canis lupus familiaris, Urine
Outline: (§1)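 Male beagles trained to rest on a table and to accept stomach tube and catheter. Food withdrawn 24 h before, tap water ad libitum. Bladder emptied by catheter, then 20 mL/kg tap water by stomach tube. Catheterized hourly up to 8 h with 4 mL/kg water orally each time; first 2 h urine served as control. Oral dosing after second catheterization. Pooled 1–6 h urine; Na⁺/K⁺ by flame photometry, Cl⁻ argentometrically.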

Canis familiaris [4] = experiment: Saluretic activity in the dog measured as concentration of Na+ in urinary excretion (2 animals/dose) at (dose 1.56 mg/Kg, perorally); format: functional, Canis lupus familiaris, Urine; outline: as §1
Canis familiaris [5] = experiment: Diuretic activity in the dog (2 animals/dose) at (dose 0.1 mg/Kg), when administered perorally; format: functional, Canis lupus familiaris, Urine
Outline: (§2)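 Trained male beagles, fasted 24 h with tap water ad libitum. Bladder emptied by catheter, then 20 mL/kg tap water by stomach tube, with 4 mL/kg water at each hourly catheterization up to 8 h. The first 2 h of urine served as control. Oral dosing came after the second catheterization, and 1–6 h urine was pooled. Na⁺ and K⁺ were measured by flame photometry, Cl⁻ argentometrically, in mequiv/kg.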

Canis familiaris [6] = experiment: Diuretic activity in the dog (2 animals/dose) at (dose 0.4 mg/Kg), when administered perorally; format: functional, Canis lupus familiaris, Urine; outline: as §2
Canis familiaris [7] = experiment: Diuretic activity in the dog (2 animals/dose) at (dose 1.56 mg/Kg), when administered perorally; format: functional, Canis lupus familiaris, Urine; outline: as §2
Canis familiaris [8] = experiment: Saluretic activity in the dog measured as concentration of K+ in urinary excretion (2 animals/dose) at (dose 0.1 mg/Kg, perorally); format: functional, Canis lupus familiaris, Urine
Outline: (§3)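 Male beagles trained to the procedures, food withdrawn 24 h before, tap water ad libitum. Bladder emptied by catheter, then 20 mL/kg tap water by stomach tube, plus 4 mL/kg orally at each hourly catheterization up to 8 h. The first 2 h of urine served as control. Compound given orally after the second catheterization. Urine from 1–6 h post-dose pooled; Na⁺ and K⁺ by flame photometry, Cl⁻ argentometrically, in mequiv/kg.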

Canis familiaris [9] = experiment: Saluretic activity in the dog measured as concentration of K+ in urinary excretion (2 animals/dose) at (dose 0.4 mg/Kg, perorally); format: functional, Canis lupus familiaris, Urine; outline: as §3
Canis familiaris [10] = experiment: Saluretic activity in the dog measured as concentration of K+ in urinary excretion (2 animals/dose) at (dose 1.56 mg/Kg, perorally); format: functional, Canis lupus familiaris, Urine; outline: as §3
Canis familiaris [11] = experiment: Saluretic activity in the dog measured as concentration of Cl - in urinary excretion (2 animals/dose) at (dose 0.1 mg/Kg, perorally); format: functional, Canis lupus familiaris, Urine; outline: as §3
Canis familiaris [12] = experiment: Saluretic activity in the dog measured as concentration of Cl - in urinary excretion (2 animals/dose) at (dose 1.56 mg/Kg, perorally); format: functional, Canis lupus familiaris, Urine; outline: as §3
Canis familiaris [13] = experiment: Saluretic activity in the dog measured as concentration of Cl - in urinary excretion (2 animals/dose) at (dose 0.4 mg/Kg, perorally); format: functional, Canis lupus familiaris, Urine; outline: as §3
Canis familiaris [14] = experiment: sodium excretion collected at 1-24 hr time after oral administration in dog (four animals per dose) dosed at 0.39 mg/kg.; format: functional, Canis lupus familiaris
Outline: (§4)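 Trained male beagles, four per dose, fasted 24 h with tap water ad libitum. After bladder emptying, given 20 mL/kg tap water by stomach tube, then 4 mL/kg at each hourly catheterization; 2 h control collection, then oral dosing. Urine volume and Na⁺ (flame photometry) reported for 1–6, 7–24 and 1–24 h post-dose periods.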

Canis familiaris [15] = experiment: sodium excretion collected at 1-24 hr time after oral administration in dog (four animals per dose) dosed at 3.12 mg/kg.; format: functional, Canis lupus familiaris; outline: as §4
Canis familiaris [16] = experiment: urinary excretion collected at 7-24 hr time after oral administration in dog (four animals per dose) dosed at 3.12 mg/kg.; format: functional, Canis lupus familiaris, Urine
Canis familiaris [17] = experiment: urinary excretion collected at 1-24 hr time after oral administration in dog (four animals per dose) dosed at 3.12 mg/kg.; format: functional, Canis lupus familiaris, Urine
Outline: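 Trained male beagles, four per dose, fasted 24 h with tap water ad libitum. The bladder was emptied by catheter, then 20 mL/kg tap water was given by stomach tube. Dogs were catheterized hourly with 4 mL/kg water orally each time, and the first 2 h served as control. Compound was given orally after the second catheterization. Urine volume and flame-photometric Na⁺ were measured over 1-6, 7-24 and 1-24 h.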

Rattus norvegicus [18] = species on record: Rattus norvegicus; experiment: Diuretic activity in the rats, determined by a modified Lipschitz test; format: functional, Urine
Outline: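 Modified Lipschitz test: rats deprived of water 24 h, grouped in threes of similar weight in diuresis funnels. Oral dose of 50 mg/kg, suspended in 2% starch solution, by stomach tube.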

Rattus norvegicus [19] = species on record: Rattus norvegicus; experiment: Saluretic activity in the rat measured as concentration of chloride in urine; format: functional
Outline: (§5)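 Rats deprived of food 24 h, water ad libitum, dosed 50 mg/kg by stomach tube as suspension in 2% starch, no extra water load. Groups of three in diuresis funnels; urine over first 5 h collected. Na⁺ and K⁺ by flame photometry, Cl⁻ argentometrically; expressed as mequiv/kg.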

Rattus norvegicus [20] = species on record: Rattus norvegicus; experiment: Saluretic activity in the rat measured as concentration of K+ in urine; format: functional; outline: as §5
[21] = It is the ratio, measured as saluretic activity in the dog as concentration of Cl- in urinary excretion (dose 0.4 mg/Kg, po) to that of (Na+)+(K+); format: functional, Urine; outline: as §2
[22] = It is the ratio, measured as saluretic activity in the dog as concentration of Cl- in urinary excretion (dose 0.1 mg/Kg, perorally) to that of (Na+)+(K+); format: functional, Urine; outline: as §2
[23] = It is the ratio, measured as saluretic activity in the dog as concentration of Na+ in urinary excretion (dose 0.1 mg/Kg, perorally) to that of K; format: functional, Urine; outline: as §2
[24] = It is the ratio, measured as saluretic activity in the dog as concentration of Na+ in urinary excretion (dose 0.4 mg/Kg, perorally) to that of K; format: functional, Urine; outline: as §2
Rattus norvegicus [25] = species on record: Rattus norvegicus; experiment: Saluretic activity in the rat measured as concentration of Na+ in urine; format: functional; outline: as §5
[26] = Dissociation constant, pK1 was determined using sodium salt
[27] = Dissociation constant, pK2 was determined using sodium salt
Canis familiaris [28] = experiment: urinary excretion collected at 1-24 hr time after oral administration in dog (four animals per dose) dosed at 0.39 mg/kg.
Canis familiaris [29] = experiment: sodium excretion collected at 1-24 hr time after oral administration in dog (four animals per dose) at dose 0.39 mg/kg.; format: functional, Canis lupus familiaris; outline: as §4
Canis familiaris [30] = experiment: sodium excretion collected at 1-24 h time after oral administration in dog (four animals per dose) at dose 6.25 mg/kg.; format: functional, Canis lupus familiaris; outline: as §4
[31] = It is the ratio, measured as saluretic activity in the dog as concentration of Cl- in urinary excretion (dose 0.4 mg/Kg, perorally) to that of (Na++K+); format: functional, Urine; outline: as §2
Rattus norvegicus [32] = species on record: Rattus norvegicus; experiment: Effect on inulin U/P ratio in rats in comparison to furosemide activity

Compound	Partition coefficient [1]	Solubility [2] [%]	Saluretic activity (Canis familiaris [3]) [m equiv 6hr-1 kg-1]	Saluretic activity (Canis familiaris [4]) [m equiv 6hr-1 kg-1]	Diuretic activity (Canis familiaris [5]) [ml kg-1 6hr-1]	Diuretic activity (Canis familiaris [6]) [ml kg-1 6hr-1]	Diuretic activity (Canis familiaris [7]) [ml kg-1 6hr-1]	Saluretic activity (Canis familiaris [8]) [m equiv 6hr-1 kg-1]	Saluretic activity (Canis familiaris [9]) [m equiv 6hr-1 kg-1]	Saldiuretic activity (Canis familiaris [11]) [m equiv 6hr-1 kg-1]	Saldiuretic activity (Canis familiaris [12]) [m equiv 6hr-1 kg-1]	Saldiuretic activity (Canis familiaris [13]) [m equiv 6hr-1 kg-1]	Diuretic activity (Rattus norvegicus [18]) [mL/kg]	Saluretic activity (Rattus norvegicus [19]) [m equiv 5hr-1 kg-1]	Saluretic activity (Rattus norvegicus [20]) [m equiv 5hr-1 kg-1]	Ratio [22]	Ratio [23]	Ratio [24]	Saluretic activity (Rattus norvegicus [25]) [m equiv 5hr-1 kg-1]	pKa [26]	other results
CN(c1ccccc1)c1cc(NCc2ccco2)c(S(=O)(=O)[O-])cc1S(N)(=O)=O.[Na+]	0.28	4	3.08	5.74	54.3	75.3	69.4	0.72	1.28	3.99	6.79	6.34	4.6	9.4	2.4	1.1	4.3	4.1	8.2	1	Saldiuretic activity (Canis familiaris [10]): 1.17 m equiv 6hr-1 kg-1; Na+ excretion (Canis familiaris [14]): 5.81 mequiv kg-1; Na+ excretion (Canis familiaris [15]): 6.48 mequiv kg-1; Urinary excretion (Canis familiaris [16]): 40.8 mL/kg; Urinary excretion (Canis familiaris [17]): 102 mL/kg; Ratio [21]: 1; pKa [27]: 10.5; Urinary excretion (Canis familiaris [28]): 95.7 mL/kg
NS(=O)(=O)c1cc(S(=O)(=O)[O-])c(NCc2ccco2)cc1Oc1ccccc1.[Na+]	0.12	20	1.19	4.89	30	36.4	71.4	0.15	0.34	0.27	5.47	1.65	4.1	9.6	2.1	0.8	1.2	3.5	7	0.5	Saluretic activity (Canis familiaris [10]): 1 m equiv 6hr-1 kg-1; Na+ excretion (Canis familiaris [29]): 2.04 mequiv/kg; Na+ excretion (Canis familiaris [30]): 8.55 mequiv kg-1; Ratio [31]: 1.1; pKa [27]: 10.2; Ratio (Rattus norvegicus [32]): 7.66
